In ChEMBL document CHEMBL2157922, “Synthesis and antifungal activity of diverse C-2 pyridinyl and pyridinylvinyl substituted quinolines” (2012):
Converted amounts (≈) assume the structure as drawn.

Tests used:
Assay type in all cases: functional
Aspergillus niger = assay: Antifungal activity against Aspergillus niger ATCC 9029 after 48 hrs by broth microdilution technique; details: ATCC 9029, 48 h
In short: (§1)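 Moulds and dermatophytes were run by CLSI broth microdilution in MOPS-buffered RPMI-1640 at pH 7.0. Aspergillus was incubated at 30 °C and dermatophytes at 28–30 °C, in a moist, dark chamber. MIC100, the lowest concentration with no visible growth, was read visually at a time set by growth of the control fungus.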

Nannizzia gypsea = assay: Antifungal activity against Microsporum gypseum CCC 115 after 48 hrs by broth microdilution technique; details: CCC 115, 48 h; in short: as §1
Candida albicans = assay: Antifungal activity against Candida albicans ATCC 10231 after 48 hrs by broth microdilution technique; details: ATCC 10231, 48 h
In short: (§2)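 Yeasts were tested by CLSI broth microdilution in RPMI-1640 buffered to pH 7.0 with MOPS, with compound from 250 down to 0.98 in DMSO stocks. Trays were held at 30 °C in a moist, dark chamber. MIC100, the lowest concentration giving total visual inhibition against the growth control, was read by eye at 48 h.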

Trichophyton rubrum = assay: Antifungal activity against Trichophyton rubrum CCC 113 after 48 hrs by broth microdilution technique; details: CCC 113, 48 h
Aspergillus flavus = assay: Antifungal activity against Aspergillus flavus ATCC 9170 after 48 hrs by broth microdilution technique; details: ATCC 9170, 48 h; in short: as §1
Cryptococcus neoformans = assay: Antifungal activity against Cryptococcus neoformans ATCC 32264 after 48 hrs by broth microdilution technique; details: ATCC 32264, 48 h; in short: as §2
Aspergillus fumigatus = assay: Antifungal activity against Aspergillus fumigatus ATCC 26934 after 48 hrs by broth microdilution technique; details: ATCC 26934, 48 h; in short: as §1
Saccharomyces cerevisiae = assay: Antifungal activity against Saccharomyces cerevisiae ATCC 9763 after 48 hrs by broth microdilution technique; details: ATCC 9763, 48 h; in short: as §2
[1] = test system: Trichophyton mentagrophytes; assay: Antifungal activity against Trichophyton mentagrophytes ATCC 9972 after 48 hrs by broth microdilution technique; details: ATCC 9972, 48 h; in short: as §1

| SMILES | MIC (Aspergillus niger) [µg/mL] | MIC (Nannizzia gypsea) [µg/mL] | MIC (Candida albicans) [µg/mL] | MIC (Trichophyton rubrum) [µg/mL] | MIC (Aspergillus flavus) [µg/mL] | MIC (Cryptococcus neoformans) [µg/mL] | MIC (Aspergillus fumigatus) [µg/mL] | MIC (Saccharomyces cerevisiae) [µg/mL] | MIC [1] [µg/mL] | MFC (Aspergillus niger) [µg/mL] | MFC (Nannizzia gypsea) [µg/mL] | MFC (Trichophyton rubrum) [µg/mL] | MFC (Aspergillus flavus) [µg/mL] | MFC (Cryptococcus neoformans) [µg/mL] | MFC (Aspergillus fumigatus) [µg/mL] | MFC [1] [µg/mL] |
| --- | --- | --- | --- | --- | --- | --- | --- | --- | --- | --- | --- | --- | --- | --- | --- | --- |
| CC(=O)N1CCN(c2ccc(OCC3COC(Cn4ccnc4)(c4ccc(Cl)cc4Cl)O3)cc2)CC1 (centres undefined) [KETOCONAZOLE] | 0.25 (≈ 0.47 µM) | 0.06 (≈ 0.113 µM) | 0.49 (≈ 0.922 µM) | 0.03 (≈ 0.0565 µM) | 0.12 (≈ 0.226 µM) | 0.25 (≈ 0.47 µM) | 0.49 (≈ 0.922 µM) | 0.49 (≈ 0.922 µM) | 0.03 (≈ 0.0565 µM) |  |  |  |  |  |  |  |
| Fc1ccc2nc(-c3cccnc3)ccc2c1 | 250 (≈ 1110 µM) | 62 (≈ 276 µM) | > 250 | 62 (≈ 276 µM) | 125 (≈ 557 µM) | 62 (≈ 276 µM) | 125 (≈ 557 µM) | > 250 | 62 (≈ 276 µM) | > 250 | 62 (≈ 276 µM) | 62 (≈ 276 µM) | 250 (≈ 1110 µM) | 250 (≈ 1110 µM) | 250 (≈ 1110 µM) | 62 (≈ 276 µM) |
| CN(C/C=C/C#CC(C)(C)C)Cc1cccc2ccccc12 [TERBINAFINE] | 1.96 (≈ 6.73 µM) | 0.04 (≈ 0.137 µM) | 1.95 (≈ 6.69 µM) | 0.01 (≈ 0.0343 µM) | 0.98 (≈ 3.36 µM) | 0.49 (≈ 1.68 µM) | 0.98 (≈ 3.36 µM) | 3.9 (≈ 13.4 µM) | 0.03 (≈ 0.103 µM) |  |  |  |  |  |  |  |
